Test results from the M2OR odorant receptor database.

What was measured:
Details in all cases: stereoisomer not certain
[1] = biological target: T1, UniProt Q7TR71
T1 sequence (whole entry): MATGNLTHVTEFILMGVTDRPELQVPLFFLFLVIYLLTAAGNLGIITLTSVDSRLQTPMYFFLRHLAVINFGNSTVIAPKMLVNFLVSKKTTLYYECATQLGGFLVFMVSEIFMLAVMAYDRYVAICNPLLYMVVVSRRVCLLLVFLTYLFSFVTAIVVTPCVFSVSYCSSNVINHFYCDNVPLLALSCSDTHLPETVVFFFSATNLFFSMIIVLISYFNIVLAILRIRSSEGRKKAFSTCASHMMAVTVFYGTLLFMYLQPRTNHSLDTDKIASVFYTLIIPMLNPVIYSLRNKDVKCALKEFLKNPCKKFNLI
How it was run: (§1)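 Each receptor–molecule pair is labelled responsive or non-responsive (inactive) according to whether the original authors judged the measured signal statistically different from baseline. The data were taken from the main text and supplementary material of published papers and checked for typos and inconsistencies. Assay methods differed by source, with transient luciferase assays in mammalian cell lines being common.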

[2] = biological target: T2, UniProt Q7TR79
T2 sequence (whole entry): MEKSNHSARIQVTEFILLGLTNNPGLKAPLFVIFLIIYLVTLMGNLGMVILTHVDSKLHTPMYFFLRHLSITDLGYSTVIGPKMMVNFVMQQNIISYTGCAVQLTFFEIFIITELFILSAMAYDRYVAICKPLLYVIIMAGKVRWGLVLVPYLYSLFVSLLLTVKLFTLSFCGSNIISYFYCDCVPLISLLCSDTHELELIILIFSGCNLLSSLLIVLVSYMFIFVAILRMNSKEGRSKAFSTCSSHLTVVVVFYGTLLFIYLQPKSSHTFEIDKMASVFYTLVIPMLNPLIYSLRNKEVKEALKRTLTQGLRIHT
How it was run: as §1

[3] = biological target: T3, UniProt Q7TRA3
T3 sequence (whole entry): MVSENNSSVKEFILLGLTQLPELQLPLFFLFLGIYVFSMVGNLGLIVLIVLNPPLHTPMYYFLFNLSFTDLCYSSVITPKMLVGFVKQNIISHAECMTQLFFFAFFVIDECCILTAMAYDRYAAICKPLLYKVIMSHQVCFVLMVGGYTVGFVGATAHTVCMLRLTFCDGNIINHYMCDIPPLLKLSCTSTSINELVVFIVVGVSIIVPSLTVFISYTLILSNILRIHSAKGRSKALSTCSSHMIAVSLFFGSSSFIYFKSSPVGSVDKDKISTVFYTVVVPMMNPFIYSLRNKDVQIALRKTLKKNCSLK
How it was run: as §1

[4] = biological target: T4, UniProt Q7TRE4
T4 sequence (whole entry): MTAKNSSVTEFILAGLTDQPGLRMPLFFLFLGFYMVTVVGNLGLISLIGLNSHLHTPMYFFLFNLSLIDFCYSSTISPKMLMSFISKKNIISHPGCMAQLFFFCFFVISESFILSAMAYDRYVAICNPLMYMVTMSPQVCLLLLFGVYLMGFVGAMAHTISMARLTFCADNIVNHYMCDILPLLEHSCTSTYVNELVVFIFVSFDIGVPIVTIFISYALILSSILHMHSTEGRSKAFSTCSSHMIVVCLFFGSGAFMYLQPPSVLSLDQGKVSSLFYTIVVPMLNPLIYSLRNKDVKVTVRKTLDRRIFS
How it was run: as §1

[5] = biological target: T5, UniProt Q7TRW1
T5 sequence (whole entry): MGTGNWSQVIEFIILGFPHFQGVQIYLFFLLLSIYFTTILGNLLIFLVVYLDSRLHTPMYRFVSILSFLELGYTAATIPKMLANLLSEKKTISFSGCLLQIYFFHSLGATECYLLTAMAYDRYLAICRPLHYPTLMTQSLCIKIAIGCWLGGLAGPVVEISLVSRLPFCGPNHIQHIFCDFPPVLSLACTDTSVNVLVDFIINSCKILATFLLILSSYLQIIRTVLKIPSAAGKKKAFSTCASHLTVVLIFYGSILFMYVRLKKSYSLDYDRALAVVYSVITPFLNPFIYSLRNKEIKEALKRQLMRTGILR
How it was run: as §1

[6] = biological target: T6, UniProt Q7TRX0
T6 sequence (whole entry): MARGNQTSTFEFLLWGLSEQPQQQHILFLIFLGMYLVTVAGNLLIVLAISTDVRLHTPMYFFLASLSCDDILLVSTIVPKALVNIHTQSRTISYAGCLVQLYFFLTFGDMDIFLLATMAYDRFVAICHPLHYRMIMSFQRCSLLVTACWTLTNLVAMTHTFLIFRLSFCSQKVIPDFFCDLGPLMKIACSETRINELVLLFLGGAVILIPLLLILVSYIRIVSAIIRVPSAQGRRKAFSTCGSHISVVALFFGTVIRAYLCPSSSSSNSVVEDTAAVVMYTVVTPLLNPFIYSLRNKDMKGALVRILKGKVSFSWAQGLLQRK
How it was run: as §1

[7] = biological target: UniProt Q7TRX1
UniProt Q7TRX1, sequence (Q7TRX1 as listed by the source): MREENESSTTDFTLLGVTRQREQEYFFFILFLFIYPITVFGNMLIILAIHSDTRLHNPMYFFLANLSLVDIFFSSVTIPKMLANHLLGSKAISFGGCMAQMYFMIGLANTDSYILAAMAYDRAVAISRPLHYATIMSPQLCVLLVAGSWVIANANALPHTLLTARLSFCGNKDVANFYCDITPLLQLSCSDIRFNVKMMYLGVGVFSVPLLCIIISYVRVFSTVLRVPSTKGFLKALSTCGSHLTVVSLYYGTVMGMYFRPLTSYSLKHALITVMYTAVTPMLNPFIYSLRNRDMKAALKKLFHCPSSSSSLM
How it was run: as §1

[8] = biological target: T7, UniProt Q8VEU7
T7 sequence (whole entry): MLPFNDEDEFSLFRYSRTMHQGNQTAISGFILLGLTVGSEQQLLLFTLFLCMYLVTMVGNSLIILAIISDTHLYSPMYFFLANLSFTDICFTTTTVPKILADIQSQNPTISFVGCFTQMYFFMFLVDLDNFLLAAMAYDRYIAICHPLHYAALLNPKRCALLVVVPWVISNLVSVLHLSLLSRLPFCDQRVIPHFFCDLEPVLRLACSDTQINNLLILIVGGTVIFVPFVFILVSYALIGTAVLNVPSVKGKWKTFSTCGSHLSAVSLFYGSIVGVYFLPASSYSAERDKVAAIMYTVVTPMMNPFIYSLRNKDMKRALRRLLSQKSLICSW
How it was run: as §1

[9] = biological target: T8, UniProt Q8VF05
T8 sequence (whole entry): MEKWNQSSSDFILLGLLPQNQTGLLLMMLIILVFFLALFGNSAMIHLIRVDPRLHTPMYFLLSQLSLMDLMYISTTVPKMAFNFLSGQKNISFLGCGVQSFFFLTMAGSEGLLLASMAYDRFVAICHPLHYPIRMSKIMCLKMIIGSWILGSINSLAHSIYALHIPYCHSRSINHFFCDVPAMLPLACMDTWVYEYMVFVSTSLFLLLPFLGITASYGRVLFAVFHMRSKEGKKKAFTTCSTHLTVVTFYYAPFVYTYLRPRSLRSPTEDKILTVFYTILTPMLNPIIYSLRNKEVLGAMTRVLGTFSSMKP
How it was run: as §1

[10] = biological target: T9, UniProt Q7TRN9
T9 sequence (whole entry): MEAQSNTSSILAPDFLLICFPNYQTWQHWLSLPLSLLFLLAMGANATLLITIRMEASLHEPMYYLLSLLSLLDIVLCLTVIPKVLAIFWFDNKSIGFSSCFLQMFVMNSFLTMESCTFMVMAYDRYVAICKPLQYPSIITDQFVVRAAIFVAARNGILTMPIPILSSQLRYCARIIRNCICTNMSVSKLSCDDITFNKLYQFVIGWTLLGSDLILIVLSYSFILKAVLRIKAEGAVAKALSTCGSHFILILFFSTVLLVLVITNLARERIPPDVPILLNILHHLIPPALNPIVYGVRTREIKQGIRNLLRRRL
How it was run: as §1

[11] = biological target: T10, UniProt Q7TRR8
T10 sequence (whole entry): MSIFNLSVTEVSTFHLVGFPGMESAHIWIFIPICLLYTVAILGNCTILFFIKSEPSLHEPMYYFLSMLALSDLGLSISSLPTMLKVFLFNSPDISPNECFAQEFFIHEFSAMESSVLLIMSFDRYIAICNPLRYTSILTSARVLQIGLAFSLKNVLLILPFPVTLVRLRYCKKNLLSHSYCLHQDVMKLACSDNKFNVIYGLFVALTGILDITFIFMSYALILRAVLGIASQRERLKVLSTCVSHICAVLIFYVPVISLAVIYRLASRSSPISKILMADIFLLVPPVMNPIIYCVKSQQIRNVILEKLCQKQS
How it was run: as §1
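Note: active if original authors judged signal statistically different from baseline.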

Structure (SMILES)	odorant receptor agonist call [1]	odorant receptor agonist call [2]	odorant receptor agonist call [3]	odorant receptor agonist call [4]	odorant receptor agonist call [5]	odorant receptor agonist call [6]	odorant receptor agonist call [7]	odorant receptor agonist call [8]	odorant receptor agonist call [9]	odorant receptor agonist call [10]	odorant receptor agonist call [11]
CC(C)=CCCC(C)CCO (centres undefined)	inactive	inactive	inactive	inactive	inactive	inactive	active	inactive	inactive	–	–
CC(=O)OCC=C(C)C	inactive	inactive	inactive	inactive	inactive	inactive	–	inactive	active	–	–
CCCCCCCO	inactive	inactive	inactive	inactive	inactive	inactive	–	inactive	active	inactive	inactive
CC(=O)OCc1ccccc1	inactive	inactive	inactive	inactive	inactive	inactive	–	inactive	active	–	–
COc1cc(C(=O)O)ccc1O	inactive	inactive	inactive	inactive	inactive	inactive	–	inactive	inactive	–	–
c1ccccc1	inactive	inactive	inactive	inactive	inactive	inactive	–	inactive	active	–	–
CCC(=O)O	inactive	inactive	inactive	inactive	inactive	inactive	–	inactive	inactive	–	–
CCCCCC=O	inactive	inactive	inactive	inactive	inactive	inactive	–	inactive	active	–	–
CCC(=O)C(=O)CC	inactive	inactive	inactive	inactive	inactive	inactive	–	inactive	active	–	–
C=CCOC(=O)CCCCCC	inactive	inactive	inactive	inactive	inactive	inactive	–	inactive	inactive	–	–
CCOC(=O)C(C)C	inactive	inactive	inactive	inactive	inactive	inactive	–	inactive	active	–	–
CCCCCC(=O)CC	inactive	inactive	inactive	inactive	inactive	active	–	inactive	active	–	–
CCCCCCO	inactive	inactive	inactive	inactive	inactive	inactive	–	inactive	inactive	inactive	inactive
